# SENP6 inh: SENP6 protease inhibitors, primary screen, biochemical, luminescence, uHTS; hit rate 1.8% among 330,000; Recombinant SENP6 catalytic domain, aminoluciferin luminescence; inhibition, % at 10 µM;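 active = inhibition above about 50% at the single tested dose, limit read from the data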;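 also: plate controls were DMSO wells with enzyme for no effect and DMSO wells lacking enzyme for full effect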
# SENP8 block-1: SENP8 protease inhibitors, primary screen, biochemical, luminescence | inhibition, % at 10 µM | purified SENP8, Z-RLRGG-aminoluciferin cleavage | Sentrin-specific protease 8 (Homo sapiens), Q96LD8 | AID 2540, 2010 | hit rate 1.2% among 330,000; in the data active = inhibition above about 50%
# Target sequence (Q96LD8 whole entry, looked up): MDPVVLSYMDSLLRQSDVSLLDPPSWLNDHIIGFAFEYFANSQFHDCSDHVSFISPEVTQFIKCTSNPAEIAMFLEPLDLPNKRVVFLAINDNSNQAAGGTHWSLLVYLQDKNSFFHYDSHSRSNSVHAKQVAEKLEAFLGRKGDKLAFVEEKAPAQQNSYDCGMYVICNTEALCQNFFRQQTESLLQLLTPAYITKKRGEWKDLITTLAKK
# SENP8 block-2: human SENP8 protease inhibitors, primary screen, biochemical, fluorescence, Nedd8 protein substrate, uHTS; AID 602440, 2012; hit rate 0.64% among 360,000; inhibition, % at 20 µM; recombinant SENP8; in the data active = inhibition mostly above about 40%, no sharp cut-off; inactive = mostly below about 27%
# SENP7 block: SENP7 protease inhibitors, primary screen, biochemical, luminescence, uHTS. inhibition, % at 5 µM. hit rate 1.5% among 330,000. Sentrin-specific protease 7 (Homo sapiens), Q9BQF6. AID 434973, 2010. recombinant SENP7, Z-RLRGG-aminoluciferin luminescence, 40 min;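 active = inhibition above about 50% at the single test dose, limit read from the data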;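 also: plate controls were DMSO with enzyme for no effect and no enzyme buffer wells for full effect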
# SENP1 FRET inh: human SENP1 catalytic domain inhibitors, primary screen, biochemical, FRET, uHTS; inhibition, % at 10 µM; recombinant SENP1 catalytic domain, CyPet-SUMO1-YPet FRET cleavage; hit rate 0.21% among 360,000;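 active = inhibition at least 30% at 10 µM, raw YFP signal under a set limit, fluorescence ratio 0.5 to 1.5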;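 also: 0% = enzyme with DMSO and 100% = no enzyme wells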
# Target sequence (Q9P0U3 419-644 limits assumed): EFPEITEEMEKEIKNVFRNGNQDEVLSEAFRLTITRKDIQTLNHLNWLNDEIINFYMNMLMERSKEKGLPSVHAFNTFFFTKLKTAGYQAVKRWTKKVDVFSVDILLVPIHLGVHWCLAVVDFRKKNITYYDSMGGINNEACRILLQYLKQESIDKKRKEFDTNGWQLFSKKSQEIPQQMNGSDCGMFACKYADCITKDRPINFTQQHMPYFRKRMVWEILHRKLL
#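 Test system: human SENP1 catalytic domain; medium: Tris pH 8 buffer plus EDTA, NaCl, BME, BSA, NP40, catalase; incubation: 50 min reaction at room temperature; technique: FRET, CFP and YFP emission; controls: no-enzyme low control and enzyme-plus-DMSO high control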
# SENP8 confirm: SENP8 protease inhibitors, retest, confirmation, biochemical, luminescence, single concentration; shares compounds with SENP7 block; Recombinant SENP8, Z-RLRGG-aminoluciferin luminescence, 60 min; inhibition, % at 12.5 µM; hit rate 40% among 6,200; AID 488912, 2010;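 active = mean inhibition across replicates above about 50%, limit read from the data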
# SENP6 confirm: SENP6 protease inhibitors, confirmation, biochemical, luminescence, single concentration | shares compounds with SENP7 block | recombinant SENP6, Z-RLRGG-aminoluciferin luminescence | inhibition, % at 12.5 µM | hit rate 58% among 6,200
# SENP7 conf: SENP7 protease inhibitors, retest, confirmation, biochemical, luminescence, single concentration | inhibition, % at 12.5 µM | recombinant SENP7, Z-RLRGG-aminoluciferin luminescence, 40 min | hit rate 69% among 6,200 | shares compounds with SENP7 block
# Casp3 SENP sel: caspase-3 protease inhibitors, confirmation, selectivity assay for SENP inhibitor project, biochemical, single concentration | shares compounds with SENP7 block | purified caspase-3, Z-DEVD-aminoluciferin luminescence, 60 min | inhibition, % at 12.5 µM | hit rate 60% among 6,200 | AID 488918, 2010;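 active = mean inhibition above about 50%, limit read from the data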;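 also: plate controls were enzyme with DMSO for no effect and wells without caspase-3 for full effect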
# Target sequence (P42574 28-227 limits assumed): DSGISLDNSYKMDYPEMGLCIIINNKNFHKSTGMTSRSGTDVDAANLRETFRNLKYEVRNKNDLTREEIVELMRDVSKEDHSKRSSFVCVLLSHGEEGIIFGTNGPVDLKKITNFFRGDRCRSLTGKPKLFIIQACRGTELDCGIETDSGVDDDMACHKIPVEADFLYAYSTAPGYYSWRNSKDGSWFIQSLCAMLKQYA
# Luc interf: luminescence interference (SENP counter-screen). shares compounds with SENP7 block. Pre-incubated SENP8/Z-RLRGG-aminoluciferin, luciferase luminescence interference. inhibition, % at 12.5 µM. hit rate 39% among 6,200;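 active = mean inhibition above about 50% when retested at one dose, limit read from the data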;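 also: plate controls were DMSO wells with completed reaction for no effect and substrate without enzyme for full effect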
# Starred values were filed as active, the others as inactive; / = no result shown. Sampled rows, rich in hits. Any-hit rate of the full collection: about 2.5%.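 The calls were made as follows, unless noted: active = mean inhibition above about 50% in the one-dose retest (limit read from the data); inactive = the rest.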
SMILES,SENP6 inh,SENP8 block-1,SENP8 block-2,SENP7 block,SENP1 FRET inh,SENP8 confirm,SENP6 confirm,SENP7 conf,Casp3 SENP sel,Luc interf
O=C(CCc1nc2ccccc2s1)NC1CCOC1=O (centres undefined),60.9*,2.3,11.9,1.0,0.6,9.0,5.7,-8.4,2.4,0.2
Cc1ccc(-c2nc3cc(N)ccc3o2)cc1,87.7*,75.2*,-259.8,89.6*,-36.4,2.4,85.9*,96.8*,82.5*,57.9*
Cc1ccccc1-c1noc(-c2ccccc2F)n1,83.7*,89.7*,19.1,95.8*,0.6,78.5*,77.5*,94.1*,81.2*,61.2*
CC1CCN(c2ccc(NC(=O)c3ccc(Br)o3)cc2)CC1,80.9*,56.0*,9.8,87.9*,1.6,32.2,30.4,26.2,26.6,13.9
COc1ccc(-c2cc(=Nc3ccc(C(=O)O)cc3)c3cc(C)ccc3o2)cc1,65.8*,78.6*,-445.7,89.5*,0.7,-3.5,81.0*,93.3*,83.8*,63.9*
Cc1ccc(-c2cc(C(=O)Nc3cccnc3)[nH]n2)c(O)c1C,98.5*,93.2*,24.5,94.5*,-1.8,96.3*,96.7*,101.3*,90.2*,95.8*
CC(C)(C)OC(=O)C[C@H]1C/C=C\C[C@@H](CC(=O)N(CCO)Cc2ccccc2)C(=O)N[C@@H](Cc2ccccc2)COC1=O,-13.1,-7.6,23.6,5.9,-1.3,/,/,/,/,/
Cc1ccc(-c2noc(-c3ccccc3Br)n2)cc1,76.2*,80.0*,15.8,89.9*,-0.5,64.2*,64.1*,84.6*,70.2*,64.7*
O=C(Nc1ccc2c(c1)OCCO2)c1ccco1,34.6,15.1,6.6,53.8*,1.8,37.7,35.8,74.7*,80.0*,53.4*
COc1ccccc1-c1noc2c1C(=O)N(Cc1cn(C3CCCC3)nn1)CC2,/,/,18.0,/,1.0,/,/,/,/,/
O=C(Nc1nc(-c2ccc3c(c2)OCCO3)cs1)c1ccco1,86.1*,83.1*,-50.9,88.6*,-1.2,86.2*,86.0*,97.3*,74.9*,90.3*
Cc1ccc(S(=O)(=O)N2CCCCC2)cc1NC(=O)c1ccccn1,-8.4,0.3,19.3,-4.4,0.4,/,/,/,/,/
COc1ccc(C2c3ccc(O)cc3Oc3ncn4nc(-c5ccncc5)nc4c32)cc1OC (centres undefined),67.0*,7.6,8.4,-1.8,-22.4,11.8,7.9,5.3,1.7,-2.7
CCCOC(=O)c1ccc(NC(=O)/C=C/c2cccs2)cc1,74.6*,34.7,-36.0,24.1,1.5,20.9,20.8,56.9*,11.3,16.0
C[C@H]1CNC(=O)c2c(C(=O)N[C@@H](Cc3c[nH]c4ccccc34)C(=O)OC(C)(C)C)ncn21,/,/,-22.7,/,0.4,/,/,/,/,/
O=C(Nc1ccccc1)Nc1ncc([N+](=O)[O-])s1,99.1*,96.6*,35.9,99.5*,-13.4,98.5*,99.6*,102.4*,98.0*,97.6*
CC(C)(C)NC(=O)N1CCn2cccc2C1c1ccccc1F (centres undefined),-23.6,3.6,-1.0,96.5*,-5.3,1.4,7.9,7.6,8.0,6.3
COc1ccc(-c2cn3cc(Cl)ccc3n2)cc1OC,2.0,1.0,-270.8,6.5,2.7,/,/,/,/,/
S=C1NC(c2ccccc2)N2C(=S)NC(c3ccccc3)N12 (centres undefined),68.7*,38.3,15.0,51.6*,-0.3,8.0,14.8,44.7,5.9,7.8
Cc1ccc(-c2cc(C(=O)N/N=C/c3c[nH]c4ccccc34)n[nH]2)o1,-4.7,-3.0,-54.8,0.6,-2.0,/,/,/,/,/
Cc1ccc(CNC(=O)c2ccccc2NC(=O)CN2CC(C)OC(C)C2)cc1 (centres undefined),-25.8,-2.0,4.7,-6.2,2.1,/,/,/,/,/
Cc1cn([C@H]2C[C@H](O)[C@@H](/C=C/C(=O)N3CCN(Cc4ccc(F)cc4)CC3)O2)c(=O)[nH]c1=O,/,/,14.3,/,-1.1,/,/,/,/,/
CCCC(=O)Nc1ccc2oc(-c3cncc(Br)c3)nc2c1,49.5,23.4,-416.9,49.7,2.3,/,/,/,/,/
COc1ccc(/C(N)=N/OC(=O)c2ccc3ccccc3c2)cc1OC,/,/,12.9,/,-0.4,/,/,/,/,/
CCN(C(=O)COC(=O)c1c(NC(C)=O)sc(C)c1C)c1c(N)n(Cc2ccccc2)c(=O)[nH]c1=O,/,/,-66.1,/,-0.7,/,/,/,/,/
SMILES,SENP6 inh,SENP8 block-1,SENP8 block-2,SENP7 block,SENP1 FRET inh,SENP8 confirm,SENP6 confirm,SENP7 conf,Casp3 SENP sel,Luc interf
Cc1nc2c(OCc3cc(Cl)cc(Cl)c3)cccn2c1N(C)C(=O)CCC1CCCC1,/,/,-5.5,/,-6.1,/,/,/,/,/
CCOC(=O)c1sc(N2N=C(C)C(N=Nc3cccc(C)c3)C2=O)nc1C (centres undefined),-6.2,-0.5,17.2,3.2,-2.2,/,/,/,/,/
CC(C)(C)c1ccc(/C=N/Nc2cccc(C(=O)O)c2)cc1,10.4,26.9,-18.1,-2.7,-0.1,/,/,/,/,/
Cn1c(NCCc2ccncc2)nc2cc(-c3ccccc3)sc2c1=O,/,/,-91.5,/,0.8,/,/,/,/,/
COc1cc2nc(Nc3ccc(C)c(Cl)c3)nc(N)c2cc1OC,27.9,13.0,-296.8,38.9,1.3,/,/,/,/,/
COCCSc1nnc(NC(=O)c2ccco2)s1,-13.8,-7.6,-14.8,92.4*,1.5,-2.3,-2.8,-3.3,19.1,4.0
O=C(c1ccccc1)c1cc(-c2ccccc2)on1,99.4*,97.2*,15.6,100.5*,0.8,3.7,100.9*,103.8*,98.7*,94.5*
O=C(Nc1ccccc1)c1ccc2ccccc2n1,73.4*,65.3*,5.0,73.3*,-1.3,36.8,70.1*,89.3*,64.9*,24.5
O=C(Oc1ccc[nH]c1=O)c1ccccc1,/,/,12.8,/,2.3,/,/,/,/,/
CCc1ccc(-c2nc(CCl)cs2)cc1,73.7*,56.1*,10.4,64.1*,5.3,18.7,84.4*,96.1*,68.6*,20.8
